# Laboratory results reported in ChEMBL document CHEMBL3588757, “Structure-based design, synthesis and biological testing of piperazine-linked bis-epipodophyllotoxin etoposide analogs” (Bioorg Med Chem, 2015).
# pIC50: −log10 of the molar value.
# Assays:
# [1] = Cytotoxicity against etoposide-resistant human K/VP.5 cells assessed as cell growth inhibition after 72 hrs by MTS assay; assay type: functional, cell-based; conditions: K/VP.5, 72 h
# Summary of the method: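 K/VP.5 cells are a K562-derived subline, 26-fold etoposide-resistant, with decreased topoisomerase IIα mRNA and protein. Cells were grown in suspension in αMEM with 10% fetal calf serum. Drugs were given from DMSO stocks, with final DMSO typically 0.4% or less. Read-out was MTS absorbance after 72 h. Typically nine concentrations were run in duplicate on two days. IC50 came from a four-parameter logistic fit.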
# [2] = test system: HCT-116; test: Cytotoxicity against human HCT116 cells assessed as cell growth at 50 uM by SRB assay; assay type: functional; conditions: read-out: Activity
# Summary of the method: (§1)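 Measured in the NCI-60 human tumour cell line panel using five-dose testing. Growth was recorded at each dose for each cell line, and a GI50 was derived for each line.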
# [3] = test system: SF-268; test: Cytotoxicity against human SF268 cells assessed as cell growth at 50 uM by SRB assay; assay type: functional; conditions: read-out: Activity
# [4] = test system: ACHN; test: Cytotoxicity against human ACHN cells assessed as cell growth at 50 uM by SRB assay; assay type: functional; conditions: read-out: Activity
# [5] = test system: UO-31; test: Cytotoxicity against human UO31 cells assessed as cell growth at 50 uM by SRB assay; assay type: functional; conditions: read-out: Activity
# [6] = test system: PC-3; test: Cytotoxicity against human PC3 cells assessed as cell growth at 50 uM by SRB assay; assay type: functional; conditions: read-out: Activity
# [7] = test system: BT-549; test: Cytotoxicity against human BT549 cells assessed as cell growth at 50 uM by SRB assay; assay type: functional; conditions: read-out: Activity
# [8] = test system: NCI-H460; test: Cytotoxicity against human NCI-H460 cells by SRB assay; assay type: functional
# Summary of the method: (§2)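 NCI-60 panel screen; 5-dose testing giving GI50 per cell line, plus a single 10 µM one-dose test. Method details not given beyond the NCI screen.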
# [9] = test system: RXF 393; test: Cytotoxicity against human RXF393 cells by SRB assay; assay type: functional; summary of the method: as §2
# [10] = test system: NCI-H226; test: Cytotoxicity against human NCI-H226 cells assessed as cell growth at 0.005 uM by SRB assay; assay type: functional; conditions: read-out: Activity
# [11] = test system: NCI-H23; test: Cytotoxicity against human NCI-H23 cells assessed as cell growth at 0.005 uM by SRB assay; assay type: functional; conditions: read-out: Activity
# [12] = test system: NCI-H322M; test: Cytotoxicity against human NCI-H322M cells assessed as cell growth at 0.005 uM by SRB assay; assay type: functional; conditions: read-out: Activity
# [13] = test system: HCC 2998; test: Cytotoxicity against human HCC2998 cells assessed as cell growth at 0.005 uM by SRB assay; assay type: functional; conditions: read-out: Activity; summary of the method: as §1
# [14] = test system: SNB-19; test: Cytotoxicity against human SNB19 cells assessed as cell growth at 0.005 uM by SRB assay; assay type: functional; conditions: read-out: Activity
# [15] = test system: U-251; test: Cytotoxicity against human U251 cells assessed as cell growth at 0.005 uM by SRB assay; assay type: functional; conditions: read-out: Activity
# [16] = test system: SK-MEL-5; test: Cytotoxicity against human SK-MEL-5 cells assessed as cell growth at 0.005 uM by SRB assay; assay type: functional; conditions: read-out: Activity
# [17] = test system: OVCAR-4; test: Cytotoxicity against human OVCAR4 cells assessed as cell growth at 0.005 uM by SRB assay; assay type: functional; conditions: read-out: Activity
# [18] = test system: ACHN; test: Cytotoxicity against human ACHN cells assessed as cell growth at 0.005 uM by SRB assay; assay type: functional; conditions: read-out: Activity
# [19] = test system: HL-60(TB); test: Cytotoxicity against human HL-60(TB) cells assessed as cell growth at 0.05 uM by SRB assay; assay type: functional; conditions: read-out: Activity; summary of the method: as §1
# [20] = test system: RPMI-8226; test: Cytotoxicity against human RPMI8226 cells assessed as cell growth at 0.05 uM by SRB assay; assay type: functional; conditions: read-out: Activity
# [21] = test system: A549; test: Cytotoxicity against human A549/ATCC cells assessed as cell growth at 0.05 uM by SRB assay; assay type: functional; conditions: read-out: Activity
# [22] = test system: HCT-116; test: Cytotoxicity against human HCT116 cells assessed as cell growth at 0.05 uM by SRB assay; assay type: functional; conditions: read-out: Activity; summary of the method: as §1
# [23] = test system: SF-268; test: Cytotoxicity against human SF268 cells assessed as cell growth at 0.05 uM by SRB assay; assay type: functional; conditions: read-out: Activity
# [24] = test system: SNB-75; test: Cytotoxicity against human SNB75 cells assessed as cell growth at 0.05 uM by SRB assay; assay type: functional; conditions: read-out: Activity
# [25] = test system: MDA-MB-435; test: Cytotoxicity against human MDA-MB-435 cells assessed as cell growth at 0.05 uM by SRB assay; assay type: functional; conditions: read-out: Activity
# [26] = test system: OVCAR-5; test: Cytotoxicity against human OVCAR5 cells assessed as cell growth at 0.05 uM by SRB assay; assay type: functional; conditions: read-out: Activity
# [27] = test system: MCF7; test: Cytotoxicity against human MCF7 cells assessed as cell growth at 0.05 uM by SRB assay; assay type: functional; conditions: read-out: Activity
# [28] = test system: MDA-MB-231; test: Cytotoxicity against human MDA-MB-231/ATCC cells assessed as cell growth at 0.05 uM by SRB assay; assay type: functional; conditions: read-out: Activity
# [29] = test system: A549; test: Cytotoxicity against human A549/ATCC cells assessed as cell growth at 0.5 uM by SRB assay; assay type: functional; conditions: read-out: Activity
# [30] = test system: HOP-92; test: Cytotoxicity against human HOP92 cells assessed as cell growth at 0.5 uM by SRB assay; assay type: functional; conditions: read-out: Activity; summary of the method: as §1
# [31] = test system: HCC 2998; test: Cytotoxicity against human HCC2998 cells assessed as cell growth at 0.5 uM by SRB assay; assay type: functional; conditions: read-out: Activity; summary of the method: as §1
# [32] = test system: SNB-19; test: Cytotoxicity against human SNB19 cells assessed as cell growth at 0.5 uM by SRB assay; assay type: functional; conditions: read-out: Activity
# [33] = test system: M14; test: Cytotoxicity against human M14 cells assessed as cell growth at 0.5 uM by SRB assay; assay type: functional; conditions: read-out: Activity
# [34] = test system: UACC-62; test: Cytotoxicity against human UACC62 cells assessed as cell growth at 0.5 uM by SRB assay; assay type: functional; conditions: read-out: Activity
# [35] = test system: RXF 393; test: Cytotoxicity against human RXF393 cells assessed as cell growth at 0.5 uM by SRB assay; assay type: functional; conditions: read-out: Activity
# [36] = test system: BT-549; test: Cytotoxicity against human BT549 cells assessed as cell growth at 0.5 uM by SRB assay; assay type: functional; conditions: read-out: Activity
# [37] = test system: CCRF-CEM; test: Cytotoxicity against human CCRF-CEM cells assessed as cell growth at 5 uM by SRB assay; assay type: functional; conditions: read-out: Activity
# [38] = test system: SK-MEL-2; test: Cytotoxicity against human SK-MEL-2 cells assessed as cell growth at 5 uM by SRB assay; assay type: functional; conditions: read-out: Activity
# [39] = test system: SK-MEL-5; test: Cytotoxicity against human SK-MEL-5 cells assessed as cell growth at 5 uM by SRB assay; assay type: functional; conditions: read-out: Activity
# [40] = test system: IGROV-1; test: Cytotoxicity against human IGROV1 cells assessed as cell growth at 5 uM by SRB assay; assay type: functional; conditions: read-out: Activity
# [41] = test system: ACHN; test: Cytotoxicity against human ACHN cells assessed as cell growth at 5 uM by SRB assay; assay type: functional; conditions: read-out: Activity
# [42] = test system: UO-31; test: Cytotoxicity against human UO31 cells assessed as cell growth at 5 uM by SRB assay; assay type: functional; conditions: read-out: Activity
# [43] = test system: MCF7; test: Cytotoxicity against human MCF7 cells assessed as cell growth at 5 uM by SRB assay; assay type: functional; conditions: read-out: Activity
# [44] = test system: HCC 2998; test: Cytotoxicity against human HCC2998 cells assessed as cell growth at 50 uM by SRB assay; assay type: functional; conditions: read-out: Activity; summary of the method: as §1
# [45] = read-out: LC50 (the source's name)
# [46] = read-out: pLC50 (the source's name) (converted)
compound,measurement,setting,value
COc1cc([C@@H]2c3cc4c(cc3[C@@H](NC(=O)CN3CCN(CCCCCCCCCCN5CCN(CC(=O)N[C@@H]6c7cc8c(cc7[C@@H](c7cc(OC)c(O)c(OC)c7)[C@H]7C(=O)OC[C@@H]76)OCO8)CC5)CC3)[C@H]3COC(=O)[C@H]23)OCO4)cc(OC)c1O,pIC50,[1],6.94
same,growth at 50 µM,[2],-51%
same,growth at 50 µM,[3],-40%
same,growth at 50 µM,[4],-87%
same,growth at 50 µM,[5],-100%
same,growth at 50 µM,[6],-51%
same,growth at 50 µM,[7],-26%
same,GI50,[8]; read-out: GI50,2.66 µM
same,CC50,[8]; [45],26.9 µM
same,TGI,[8]; read-out: TGI,9.82 µM
same,GI50,[8]; read-out: pGI50 (converted),2.63 µM
same,CC50,[8]; [46],26.9 µM
same,TGI,[8]; read-out: pTGI (converted),9.77 µM
same,GI50,[9]; read-out: GI50,0.791 µM
same,CC50,[9]; [45],> 50 µM
same,TGI,[9]; read-out: TGI,2.38 µM
same,GI50,[9]; read-out: pGI50 (converted),0.794 µM
same,CC50,[9]; [46],> 50.1 µM
same,TGI,[9]; read-out: pTGI (converted),2.4 µM
same,growth at 0.005 µM,[10],92%
same,growth at 0.005 µM,[11],95%
same,growth at 0.005 µM,[12],96%
same,growth at 0.005 µM,[13],99%
same,growth at 0.005 µM,[14],99%
same,growth at 0.005 µM,[15],85%
same,growth at 0.005 µM,[16],102%
same,growth at 0.005 µM,[17],98%
same,growth at 0.005 µM,[18],100%
same,growth at 0.05 µM,[19],69%
same,growth at 0.05 µM,[20],13%
same,growth at 0.05 µM,[21],29%
same,growth at 0.05 µM,[22],77%
same,growth at 0.05 µM,[23],77%
same,growth at 0.05 µM,[24],82%
same,growth at 0.05 µM,[25],87%
same,growth at 0.05 µM,[26],83%
same,growth at 0.05 µM,[27],61%
same,growth at 0.05 µM,[28],92%
same,growth at 0.5 µM,[29],9%
same,growth at 0.5 µM,[30],21%
same,growth at 0.5 µM,[31],61%
same,growth at 0.5 µM,[32],42%
same,growth at 0.5 µM,[33],65%
same,growth at 0.5 µM,[34],81%
same,growth at 0.5 µM,[35],71%
same,growth at 0.5 µM,[36],58%
same,growth at 5 µM,[37],-10%
same,growth at 5 µM,[38],47%
same,growth at 5 µM,[39],52%
same,growth at 5 µM,[40],9%
same,growth at 5 µM,[41],-77%
same,growth at 5 µM,[42],-13%
same,growth at 5 µM,[43],18%
same,growth at 50 µM,[44],-100%
